These results are taken from ChEMBL document CHEMBL1158375, “Design and synthesis of new N-(fluorenyl-9-methoxycarbonyl) (Fmoc)-dipeptides as anti-inflammatory agents” (Eur J Med Chem, 2009).

Holding throughout (conditions): Neutrophil
A short description of experiment [1]: Antiinflammatory activity in fMLP/cytochalasin B-stimulated human neutrophils assessed as inhibition of superoxide anion generation after 5 mins. Type of experiment: functional, cell-based. Summed up:
(§1)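 Donor neutrophils isolated by dextran sedimentation, Ficoll Hypaque and hypotonic lysis, kept in Ca2+-free HBSS pH 7.4 at 4 °C. Cells given 0.5 mg/mL ferricytochrome c and 1 mM Ca2+, 2 min at 37 °C, drug 5 min, CB 1 μg/mL 3 min, then 100 nM fMLP for 10 min. SOD-inhibitable cytochrome c reduction. IC50 or % inhibition at 10 μg/mL; mean ± S.E.M., n = 3-4.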

Experiment [2] is described as follows: Antiinflammatory activity in fMLP/cytochalasin B-stimulated human neutrophils assessed as inhibition of elastase release at 10 ug/ml after 5 mins. Format: functional. The method, boiled down: (§2)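 Neutrophils from healthy donor blood (dextran sedimentation, Ficoll Hypaque, hypotonic erythrocyte lysis; >98% viable), held in Ca2+-free HBSS pH 7.4 at 4 °C. 5 × 10⁵ cells/mL with 100 μM MeO-Suc-Ala-Ala-Pro-Val-p-nitroanilide, 2 min at 37 °C, drug 5 min, then 100 nM fMLP + 0.5 μg/mL CB. A405 followed continuously; percent of initial rate versus drug-free control. IC50 or % inhibition at 10 μg/mL; mean ± S.E.M., n = 3-4.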

Experiment [3] in a line: Antiinflammatory activity in fMLP/cytochalasin B-stimulated human neutrophils assessed as inhibition of elastase release after 5 mins. Type of experiment: functional, cell-based. The method, boiled down: as §2
Experiment [4] is described as follows: Antiinflammatory activity in fMLP/cytochalasin B-stimulated human neutrophils assessed as inhibition of superoxide anion generation at 10 ug/ml after 5 mins. Format: functional. Summed up:
as §1

The IC50 is the concentration at which inhibition is half-maximal. The inhibition is the change of the read-out against control, counted positive when it falls. Take `O=C(N[C@@H](Cc1c[nH]c2ccccc12)C(=O)O)OCC1c2ccccc2-c2ccccc21`: the 50% inhibitory concentration (IC50) in experiment [1] was 3.3 µM. The inhibition at 10 µg/mL in experiment [2] amounted to 45.4%.

In the case of `O=C(N[C@@H](Cc1ccccc1)C(=O)O)OCC1c2ccccc2-c2ccccc21`, the concentration for half-maximal inhibition (IC50) in experiment [3] is 14.2 µM; in experiment [1], 14.1 µM.

For `CC(=O)OC[C@@H](Cc1ccccc1)NC(=O)[C@H](Cc1ccc(O)cc1)NC(=O)OCC1c2ccccc2-c2ccccc21`, the concentration for half-maximal inhibition (IC50) in experiment [3] was 6.5 µM. For the same compound, the inhibition at 10 µg/mL in experiment [4] came to 8%.

`CC(=O)OC[C@H](Cc1ccccc1)NC(=O)[C@H](Cc1ccccc1)NC(=O)OCC1c2ccccc2-c2ccccc21`: the inhibition at 10 µg/mL in experiment [2] turned out to be 39.5%; in experiment [4] it was 2.8%.

In the case of `CC(=O)OC[C@H](Cc1ccccc1)NC(=O)[C@H](Cc1ccc(O)cc1)NC(=O)OCC1c2ccccc2-c2ccccc21`, the inhibition at 10 µg/mL in experiment [2] was 22.8%; in experiment [4], -0.5%.

As for `CC(=O)OC[C@H](Cc1ccccc1)NC(=O)[C@@H](NC(=O)OCC1c2ccccc2-c2ccccc21)C(C)C`, the inhibition at 10 µg/mL in experiment [2] was 27.7%; in experiment [4] it was -6.3%.

As to `CC(=O)OC[C@@H](Cc1ccccc1)NC(=O)[C@H](Cc1c[nH]c2ccccc12)NC(=O)OCC1c2ccccc2-c2ccccc21`, in experiment [3], the IC50 came out at 1.7 µM. Also, the inhibition at 10 µg/mL in experiment [4] is 18.6%.

As to `CC(=O)OC[C@H](Cc1ccccc1)NC(=O)[C@H](Cc1c[nH]c2ccccc12)NC(=O)OCC1c2ccccc2-c2ccccc21`, the concentration for half-maximal inhibition (IC50) in experiment [3] stood at 5.5 µM. The inhibition at 10 µg/mL in experiment [4] was determined as 24.5%.

As to `CC(=O)OC[C@H](Cc1ccccc1)NC(=O)[C@@H](N)Cc1ccc(O)cc1`, the inhibition at 10 µg/mL in experiment [2] was 22.8%; in experiment [4], -0.5%.

As to `CC(=O)OC[C@H](Cc1ccccc1)NC(=O)[C@H](Cc1ccccc1)NC(=O)OCc1ccccc1`, the inhibition at 10 µg/mL in experiment [2] worked out at 27.2%; in experiment [4], 39.3%.

In the case of `CC[C@H](C)[C@H](NC(=O)OCC1c2ccccc2-c2ccccc21)C(=O)N[C@@H](COC(C)=O)Cc1ccccc1`, the inhibition at 10 µg/mL in experiment [2] was found to be 22.5%; in experiment [4], 6%.

Take `CC(=O)OC[C@@H](Cc1ccccc1)NC(=O)[C@@H](NC(=O)OCC1c2ccccc2-c2ccccc21)C(C)C`: the values for the inhibition at 10 µg/mL in experiment [2] and in experiment [4] were 34.6% and -2.3%, respectively.

For the compound `CC(=O)OC[C@@H](Cc1ccccc1)NC(=O)[C@H](Cc1ccccc1)NC(=O)OCc1ccccc1`, the inhibition at 10 µg/mL was 35.4% in experiment [2] and 40.9% in experiment [4].

Turning to `CC(=O)OC[C@H](Cc1ccccc1)NC(=O)[C@H](Cc1cn(C(c2ccccc2)(c2ccccc2)c2ccccc2)cn1)NC(=O)OCC1c2ccccc2-c2ccccc21`, the inhibition at 10 µg/mL in experiment [2] amounted to 32%; in experiment [4] it was 9.5%.

For `CC(=O)OC[C@H](Cc1ccccc1)NC(=O)[C@H](Cc1ccc(OC(C)(C)C)cc1)NC(=O)OCC1c2ccccc2-c2ccccc21`, in experiment [3], the IC50 is 0.8 µM. Besides, in experiment [4], the inhibition at 10 µg/mL was 25.9%.

In the case of `CC(=O)OC[C@@H](Cc1ccccc1)NC(=O)[C@H](Cc1ccccc1)NC(=O)OCC1c2ccccc2-c2ccccc21`, the IC50 in experiment [3] was 12.9 µM. In experiment [4], the inhibition at 10 µg/mL came out at 31.3%.

As to `CC(=O)OC[C@@H](Cc1ccccc1)NC(=O)[C@H](Cc1ccc2ccccc2c1)NC(=O)OCC1c2ccccc2-c2ccccc21`, the half-inhibitory concentration (IC50) in experiment [3] was 14.5 µM. In addition, the inhibition at 10 µg/mL in experiment [4] worked out at 2.1%.

Consider `CC(=O)OC[C@H](Cc1ccccc1)NC(=O)[C@H](Cc1ccc2ccccc2c1)NC(=O)OCC1c2ccccc2-c2ccccc21`, for which the inhibition at 10 µg/mL in experiment [2] came out at 37.8%; in experiment [4], 5%.

As to `CC(=O)OC[C@@H](Cc1ccccc1)NC(=O)[C@H](Cc1ccc(OC(C)(C)C)cc1)NC(=O)OCC1c2ccccc2-c2ccccc21`, the figures for the inhibition at 10 µg/mL in experiment [2] and in experiment [4] were 31.9% and 22.3%, respectively.

In the case of `CC(=O)OC[C@@H](Cc1ccccc1)NC(=O)[C@H](Cc1cn(C(c2ccccc2)(c2ccccc2)c2ccccc2)cn1)NC(=O)OCC1c2ccccc2-c2ccccc21`, the results for the inhibition at 10 µg/mL in experiment [2] and in experiment [4] were -2.9% and 6.6%, respectively.

For the compound `CC(=O)OC[C@@H](Cc1ccccc1)NC(=O)[C@@H](N)Cc1ccccc1`, the IC50 in experiment [3] and in experiment [1] was greater than 20 µM in each case.

Take `CC(=O)OC[C@@H](Cc1ccccc1)NC(=O)[C@H](Cc1ccccc1)NC(=O)OC(C)(C)C`: the values for the inhibition at 10 µg/mL in experiment [2] and in experiment [4] were 11% and 4.7%, respectively.

Take `CC(C)(C)Oc1ccc(C[C@H](NC(=O)OCC2c3ccccc3-c3ccccc32)C(=O)O)cc1`: the 50% inhibitory concentration (IC50) in experiment [3] worked out at 5.6 µM; in experiment [1], 5.5 µM.

`CC(=O)OC[C@H](Cc1ccccc1)NC(=O)[C@@H](N)Cc1ccccc1`: the IC50 in experiment [3] and in experiment [1] was greater than 20 µM in each case.

As for `CC(C)[C@H](NC(=O)OCC1c2ccccc2-c2ccccc21)C(=O)O`, the inhibition at 10 µg/mL in experiment [2] was determined as 14.5%; in experiment [4] it was 29.4%.

Take `CC[C@H](C)[C@H](NC(=O)OCC1c2ccccc2-c2ccccc21)C(=O)O`: the concentration for half-maximal inhibition (IC50) in experiment [1] came out at 12.8 µM. For the same compound, the inhibition at 10 µg/mL in experiment [2] was determined as 39.8%.

On to `O=C(N[C@@H](Cc1ccc(O)cc1)C(=O)O)OCC1c2ccccc2-c2ccccc21`, for which the IC50 turned out to be 2.9 µM in experiment [3] and 2.4 µM in experiment [1].

In the case of `CC[C@H](C)[C@H](NC(=O)OCC1c2ccccc2-c2ccccc21)C(=O)N[C@H](COC(C)=O)Cc1ccccc1`, the inhibition at 10 µg/mL in experiment [2] came out at 25.8%; in experiment [4], 2.2%.

With `CC(=O)OC[C@H](Cc1ccccc1)NC(=O)[C@H](Cc1ccccc1)NC(=O)OC(C)(C)C`, the inhibition at 10 µg/mL worked out at 18.9% in experiment [2] and 42.1% in experiment [4].

For the compound `CC(=O)OC[C@@H](Cc1ccccc1)NC(=O)[C@@H](N)Cc1ccc(O)cc1`, in experiment [3], the half-inhibitory concentration (IC50) was determined as 3.7 µM. Further, in experiment [4], the inhibition at 10 µg/mL came to 8%.

As to `c1ccc2c(c1)[I+]c1ccccc1-2` [DIPHENYLENEIODONIUM], the half-maximal inhibitory concentration (IC50) in experiment [1] was determined as 0.7 µM.
